Compounds with a hit are over-represented: about 1.3% of the library has one in this group of screens.
MT1-MMP act inh – blockers of MT1-MMP proenzyme processing, primary screen, HT1080 RFP-PRO-GFP cells, GFP/RFP fluorescence; Matrix metalloproteinase-14 (Homo sapiens), P50281; GFP/RFP ratio fluorescence, overnight; percent of plate control window, DMSO zero; GFP/RFP ratio change, % at 20 µM; 360,000 tested, 0.061% active;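 active = GFP/RFP ratio change of at least 30% with cell ATP level not reduced by more than half and red fluorescence within 50% of control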
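Material: RFP-PRO-GFP reporter HT1080 cells. Dosing: single-point 20 µM compound, 1% DMSO. Controls: DMSO and RFP-L50D-GFP cell wells. Timing: cells overnight before dosing, compound overnight, 37 °C, 5% CO2. Measure: GFP/RFP fluorescence ratio.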
TMEM16A inh – TMEM16A chloride channel inhibitors, primary screen, cell-based, HTS. HEK293 TMEM16A/YFP iodide influx fluorescence, ionomycin. AID 588511, 2011. 310,000 tested, 1.2% active. normalized B-score (activity score, 25-100; higher = stronger inhibition) at 10 µM;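 active = ratio plate-corrected score three or more library SD toward inhibition, starting fluorescence score within five deviations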;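 note: score derived from kinetic fluorescence span divided by baseline fluorescence per well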
Target sequence (Q8BHY3 whole entry, looked up): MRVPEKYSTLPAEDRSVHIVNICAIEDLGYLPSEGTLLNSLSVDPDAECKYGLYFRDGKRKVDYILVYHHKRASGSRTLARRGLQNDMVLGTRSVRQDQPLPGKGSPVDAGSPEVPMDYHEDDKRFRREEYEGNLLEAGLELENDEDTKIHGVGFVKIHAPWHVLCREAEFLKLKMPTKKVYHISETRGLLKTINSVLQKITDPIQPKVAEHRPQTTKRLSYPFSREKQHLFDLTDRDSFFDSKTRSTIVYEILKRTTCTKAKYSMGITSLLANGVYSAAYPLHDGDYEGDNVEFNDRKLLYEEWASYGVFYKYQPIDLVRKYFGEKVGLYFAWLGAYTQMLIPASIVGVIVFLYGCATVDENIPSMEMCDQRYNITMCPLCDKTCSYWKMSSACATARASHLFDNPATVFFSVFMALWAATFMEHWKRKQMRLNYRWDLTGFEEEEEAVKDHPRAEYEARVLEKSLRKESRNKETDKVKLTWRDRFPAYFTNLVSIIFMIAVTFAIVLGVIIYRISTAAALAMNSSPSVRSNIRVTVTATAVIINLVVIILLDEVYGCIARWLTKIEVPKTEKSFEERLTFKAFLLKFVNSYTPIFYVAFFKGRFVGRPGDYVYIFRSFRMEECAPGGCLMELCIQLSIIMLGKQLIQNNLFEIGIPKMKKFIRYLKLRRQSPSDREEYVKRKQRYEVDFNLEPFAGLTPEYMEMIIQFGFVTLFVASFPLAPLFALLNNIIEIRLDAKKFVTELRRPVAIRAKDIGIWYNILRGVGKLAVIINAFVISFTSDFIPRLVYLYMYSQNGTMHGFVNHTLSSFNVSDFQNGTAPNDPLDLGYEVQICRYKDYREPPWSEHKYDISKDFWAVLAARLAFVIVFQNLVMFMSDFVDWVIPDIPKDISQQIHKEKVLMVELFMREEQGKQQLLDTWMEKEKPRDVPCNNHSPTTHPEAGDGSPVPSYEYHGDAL
DAGLB inh – DAGLB lipase inhibitors, primary screen, biochemical, fluorescence, HTS; Diacylglycerol lipase-beta (Homo sapiens), Q8NCG7; HEK293T DAGLB membrane lysate, EnzChek fluorogenic substrate; inhibition, % at 5.17 µM; 340,000 tested, 0.059% active; AID 504411, 2011; in the data active = inhibition above about 34%;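 note: 0% = enzyme with vehicle and 100% = wells lacking enzyme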
TMEM16A act – TMEM16A chloride channel activators or potentiators, primary screen, cell-based, HTS | B-score at 10 µM | 340,000 tested, 0.3% active | HEK293 TMEM16A/YFP-H148Q/I152L, iodide quench fluorescence; hits give low values | AID 623877, 2012;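 active = fluorescence-ratio B-score plate-corrected deviation score at least 3 library SD below zero, with starting fluorescence score within 5 deviations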;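 note: channel opened by trigger with iodide after compound preincubation; score built on the fluorescence ratio of max minus min over baseline; more negative score means more quench and so TMEM16A activation or potentiation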
Numbers without * were called inactive; i = inactive; · = no result shown.

SMILES	MT1-MMP act inh	TMEM16A inh	DAGLB inh	TMEM16A act
C/C(=N/OC(=O)c1ccccc1Br)c1ccc(C)cc1	-2	25*	-16	i
O=C(CN1CCCCC1)Nc1cc(Cl)ccc1Oc1ccccc1	-7	100*	-12	i
N#CC(C#N)=NNc1ccc(S(=O)(=O)N2CCCCC2)cc1	-9	100*	14	i
Cc1[nH]nc(-c2ccc(O)cc2O)c1-c1ccc(Cl)cc1	0	100*	0	i
OC(c1cccc(Cl)c1)c1ncc(-c2cccc(C(F)(F)F)c2)[nH]1 (stereo not given)	6	·	·	·
Nc1ccn([C@@H]2O[C@H](CNC(=O)[C@@H](Cc3cn(COCc4ccccc4)cn3)NC=O)[C@@H](O)[C@H]2O)c(=O)n1	0	·	-3	·
N#C/C(=N/O)c1nc(-c2ccc(F)cc2)cs1	-7	100*	1	i
c1ccc2c(c1)CCN(c1ncnc3c1[nH]c1ccccc13)C2	8	100*	2	i
CC(Cc1ccc(O)c(O)c1)C(C)Cc1ccc(O)c(O)c1 (stereo not given)	·	100*	·	·
COc1ccc(NC(=O)C2=CC(c3ccc(C)cc3)=NS(=O)(=O)N2C)cc1OC	-5	i	3	i
COc1cc(NC(=O)CSc2nnc3n2C(C)(C)Cc2ccccc2-3)cc(OC)c1	-5	i	-6	i
O=C(CC[C@H]1O[C@@H](n2cnc3c(NC(=O)c4ccccc4)ncnc32)[C@H](O)[C@@H]1O)NCc1ccc2c(c1)OCO2	2	·	·	·
C(=N\Nc1nc(Nc2ccccc2)nc(N2CCOCC2)n1)/c1c[nH]c2ccccc12	·	25*	·	·
O=C(Nc1ccc(N2CCOCC2)c(Cl)c1)c1cc2ccccc2o1	0	25*	-2	i
CCOc1ccc(NS(=O)(=O)c2ccc(C(=O)N3CCCC(C)C3)cc2)cc1 (stereo not given)	-8	100*	0	i
Cc1nn(-c2ccccc2)c(C)c1NC(=O)COc1ccccc1C#N	1	·	1	·
COc1ccc(CCCc2nnc(SCC(=O)N/N=C\c3ccc(O)c(OC)c3)o2)cc1C	1	i	-2	i
O=C(O)Cc1ccc(N2N=C(c3ccccc3)CC2=O)cc1	4	·	·	·
COCCNC(=O)C1(C)CCN(C(=O)c2ccc3sccc3c2)C1 (stereo not given)	-6	·	·	·
CC(=O)c1sc2nc(-c3cccs3)ccc2c1N	-14	i	1	i
Cc1ccc(S(=O)(=O)N2[C@@H](c3ccc(Cl)cc3)C(C(=O)O)=CC[C@H]2c2ccc(C(C)C)cc2)cc1	3	100*	9	i
CCn1c(SCc2nc3scc(-c4ccccc4)c3c(=O)[nH]2)nnc1-c1cccs1	4	100*	1	i
O=C(Nc1ccc(F)cc1)c1ccc(CN2CCc3ccccc3C2)cc1	-4	i	-4	i
ON1C(c2ccc(Cl)cc2Cl)N(O)[C@H]2CCCC[C@H]21 (stereo not given in full)	2	100*	-2	i
CCCCOC(=O)Nc1ccc(N2CCOCC2)cc1	3	i	1	i
SMILES	MT1-MMP act inh	TMEM16A inh	DAGLB inh	TMEM16A act
CC1CCCC12NC(=O)NC2=O (stereo not given)	-1	·	0	i
COc1ccc(C(C)(O)c2nc(-c3cccc(F)c3)cs2)cc1 (stereo not given)	-8	·	·	·
CC(=O)N1CC(C(=O)Nc2ccc3c(c2)OCO3)Oc2ccccc21 (stereo not given)	1	·	1	i
COc1cccc(-c2nn(C)c3sc(C(=O)N4CCN(c5ccccn5)CC4)cc23)c1	12	25*	-5	i
COc1ccccc1OCc1nnc(SCC(=O)N2CCCC2)o1	3	i	2	i
CCO[C@@H]1OC(C(=O)O)=C[C@H](c2coc3ccccc3c2=O)[C@H]1CCCO	6	i	2	i
O=S(=O)(O)c1cc(O)c2c(O)c(N=Nc3cc(Cl)ccc3O)c(S(=O)(=O)O)cc2c1	77*	i	18	i
CCC(C)c1ccc(C(C)NC(=S)NC2CCCCC2)cc1 (stereo not given)	-6	100*	-15	i
CSc1nc(SCc2ccccc2)[nH]c(=O)n1	·	·	-4	·
COc1ccccc1NC(=O)c1ccccc1NS(=O)(=O)c1cccs1	-2	i	7	i
COc1cccc2[nH]c3c(N4CCc5ccccc5C4)ncnc3c12	·	i	·	·
COc1cc(C2(C)SCCCS2)cc(OC)c1OC	5	·	·	·
O=C(NC1CC1)C(=O)c1c(-c2ccccc2)[nH]c2ccccc12	7	i	-1	-7.5*
COc1ccccc1N1CCN(C(=O)C2CCCN(S(=O)(=O)c3ccc4c(c3)oc(=O)n4C)C2)CC1 (stereo not given)	-4	25*	2	i
O=C(Nc1cccc(Br)c1)c1ccc(CN2CCc3ccccc3C2)cc1	-2	25*	-11	i
Cc1ccc(-c2nnc(CSc3nnc(C)s3)o2)cc1	-3	i	3	i
COCCCNC(=O)C[C@@H]1C[C@@]2(C(=O)OC)CCCCC=C2N(Cc2ccco2)C1=O	0	·	·	·
CCc1occc(=O)c1Oc1cc(NN2CCCCC2)c([N+](=O)[O-])cc1[N+](=O)[O-]	0	i	4	i
CCOC(=O)c1cccnc1SCc1cc(=O)n2ccccc2n1	-4	25*	-3	i
O=C(NC(=S)NC1C2CC3CC(C2)CC1C3)c1ccccc1 (stereo not given)	-5	i	-8	-4.7*
C[C@@H]1CN([C@@H](C)CO)C(=O)CCCn2nncc2CO[C@H]1CN(C)Cc1ccc2cccnc2c1	4	·	-2	·
CCCc1cc(=O)oc2cc(C)cc(OC(C)C(=O)N[C@@H](Cc3c[nH]c4ccccc34)C(=O)O)c12 (stereo not given in full)	-2	i	3	i
Cc1ccc(Cl)cc1N1CCN(S(=O)(=O)N2CCCCC2)CC1	-7	i	-18	-9.7*
CC(OC(=O)c1cccnc1SCc1cc(=O)n2ccccc2n1)c1ccccn1 (stereo not given)	-9	i	-1	i
Cc1ccccc1OCc1nc2ccccc2c(=O)n1/N=C/c1c[nH]c2ccccc12	2	i	-2	i
CCc1nc2ccc(C(=O)N(C)Cc3ccccc3)cn2c1N(CC)CCN(C)C	-9	·	·	·
Cc1cccc(NC(=O)COc2cccc3c2CCN(Cc2ccccc2)C3=O)c1C	1	i	-12	-6.5*
CC(C)(C)NC(=O)NC(=O)CSc1nnc(COc2ccccc2Cl)o1	3	100*	3	i
